Data on six compounds can be found in ChEMBL document CHEMBL3227949, “Antimalarials. 4. Trichloronaphthalene amino alcohols” (1979).

In assay [1] the test system is Plasmodium berghei. Description: Antimalarial activity against Plasmodium berghei infected in mouse assessed as change in mean survival time at 640 mg/kg, sc administered as single dose 72 hrs after parasite infection (reference value: 6.1 days). Format: functional. The following applies: route subcutaneous.
In assay [2] the test system is Plasmodium berghei. As to the kind of experiment: Antimalarial activity against Plasmodium berghei infected in mouse assessed as change in mean survival time at 80 mg/kg, sc administered as single dose 72 hrs after parasite infection (reference value: 6.1 days). The format is functional. The following applies: route subcutaneous.
Assay [3] has as its system Plasmodium berghei. Description: Antimalarial activity against Plasmodium berghei infected in mouse assessed as change in mean survival time at 40 mg/kg, sc administered as single dose 72 hrs after parasite infection (reference value: 6.1 days). Format: functional. The settings on record: route subcutaneous.
Assay [4] concerns Plasmodium berghei. As to the kind of experiment: Antimalarial activity against Plasmodium berghei infected in mouse assessed as change in mean survival time at 10 mg/kg, sc administered as single dose 72 hrs after parasite infection (reference value: 6.1 days). Format: functional. The settings on record: route subcutaneous.
Assay [5] concerns Plasmodium berghei. As to the kind of experiment: Antimalarial activity against Plasmodium berghei infected in mouse assessed as change in mean survival time at 20 mg/kg, sc administered as single dose 72 hrs after parasite infection (reference value: 6.1 days). The format is functional. The settings on record: route subcutaneous.
Assay [6] relates to Plasmodium berghei. Description: Antimalarial activity against Plasmodium berghei infected in mouse assessed as curing of parasite infection at 320 mg/kg, sc administered as single dose 72 hrs after parasite infection. Also noted: dose 320 mg/kg. The format is functional, organism-based. The procedure, abridged:
(§1)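 Mice (five per group) infected with P. berghei were given a single subcutaneous dose 72 h after infection. Increase in mean survival time over infected untreated controls was recorded, and an increase of at least 100% counted as activity. The screen was run by Rane Laboratories.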

Assay [7] concerns Plasmodium berghei. Description: Antimalarial activity against Plasmodium berghei infected in mouse assessed as curing of parasite infection at 160 mg/kg, sc administered as single dose 72 hrs after parasite infection. The format is functional, organism-based. Also noted: dose 160 mg/kg. The procedure, abridged:
as §1

Assay [8] deals with Plasmodium berghei. Description: Antimalarial activity against Plasmodium berghei infected in mouse assessed as curing of parasite infection at 640 mg/kg, sc administered as single dose 72 hrs after parasite infection. The format is functional, organism-based. Also noted: dose 640 mg/kg.
Assay [9] concerns Plasmodium berghei. Description: Antimalarial activity against sc dosed Plasmodium berghei infected in mouse assessed as dose resulting in mean survival time […]. The settings on record: read-out: MED. Format: functional.

The source made the active and inactive calls. The calls are words filed in the database; no cut-off is given here.

On to `Cl.OC(CC1CCCCN1)c1cc(-c2ccc(Cl)cc2)cc2c(Cl)cc(Cl)cc12` (stereo not given), for which the MST in the assay on Plasmodium berghei [1] worked out at 6 days; with Plasmodium berghei [2] it was 16.6 days; in the assay with Plasmodium berghei [3] it was 11.8 days; in the assay on Plasmodium berghei [4] it was 3.6 days; with Plasmodium berghei [5], 9.8 days.

In the case of `CCCCN(CCCC)CCC(O)c1cc(-c2ccc(Cl)cc2)cc2c(Cl)cc(Cl)cc12.Cl` (stereo not given), the outcome in the assay on Plasmodium berghei [6], in the assay with Plasmodium berghei [7] and in the assay with Plasmodium berghei [8] was Active. The MST in the assay on Plasmodium berghei [4] amounted to 2.9 days; in the assay with Plasmodium berghei [5] it was 12.1 days.

Regarding `Cl.OC(c1cc(-c2ccc(Cl)cc2)nc2c(Cl)cc(Cl)cc12)C1CCCCN1` (stereo not given), the minimal effective dose in the assay on Plasmodium berghei [9] came to 5 mg/kg.

Consider `CC(=O)O.OC(c1cc(-c2ccc(Cl)cc2)cc2c(Cl)cc(Cl)cc12)C1CCCCN1` (stereo not given), for which the minimal effective dose in the assay with Plasmodium berghei [9] came out at 20 mg/kg. Besides, the figures for the MST in the assay with Plasmodium berghei [4] and in the assay with Plasmodium berghei [5] were 0.5 days and 1.1 days, respectively.

Consider `CCCCN(CCCC)CC(O)c1cc(-c2ccc(Cl)cc2)nc2c(Cl)cc(Cl)cc12.Cl` (stereo not given), for which the minimal effective dose in the assay on Plasmodium berghei [9] amounted to 10 mg/kg.

`CCCCN(CCCC)CC(O)c1cc(-c2ccc(Cl)cc2)cc2c(Cl)cc(Cl)cc12.Cl` (stereo not given): the figures for the MST in the assay on Plasmodium berghei [3], with Plasmodium berghei [4] and in the assay with Plasmodium berghei [5] were 10.5 days, 7.9 days and 9.5 days, respectively. Also, the outcome in the assay with Plasmodium berghei [8] was Active. Besides, the minimal effective dose in the assay with Plasmodium berghei [9] was found to be 10 mg/kg.
